Assay results taken from ChEMBL document CHEMBL2086241, “Molecular modeling, synthesis and screening of some new 4-thiazolidinone derivatives with promising selective COX-2 inhibitory activity” (Eur J Med Chem, 2012).

What was measured:
[1] = Selectivity index, ratio of IC50 for ovine COX1 to IC50 for human recombinant COX2
[2] = target: T1, Prostaglandin G/H synthase 2 (Homo sapiens, UniProt P35354); experiment: Inhibition of human recombinant COX2 assessed as inhibition of PGF2alpha production from PGH2 by enzyme immunoassay
T1 sequence (P35354 whole entry): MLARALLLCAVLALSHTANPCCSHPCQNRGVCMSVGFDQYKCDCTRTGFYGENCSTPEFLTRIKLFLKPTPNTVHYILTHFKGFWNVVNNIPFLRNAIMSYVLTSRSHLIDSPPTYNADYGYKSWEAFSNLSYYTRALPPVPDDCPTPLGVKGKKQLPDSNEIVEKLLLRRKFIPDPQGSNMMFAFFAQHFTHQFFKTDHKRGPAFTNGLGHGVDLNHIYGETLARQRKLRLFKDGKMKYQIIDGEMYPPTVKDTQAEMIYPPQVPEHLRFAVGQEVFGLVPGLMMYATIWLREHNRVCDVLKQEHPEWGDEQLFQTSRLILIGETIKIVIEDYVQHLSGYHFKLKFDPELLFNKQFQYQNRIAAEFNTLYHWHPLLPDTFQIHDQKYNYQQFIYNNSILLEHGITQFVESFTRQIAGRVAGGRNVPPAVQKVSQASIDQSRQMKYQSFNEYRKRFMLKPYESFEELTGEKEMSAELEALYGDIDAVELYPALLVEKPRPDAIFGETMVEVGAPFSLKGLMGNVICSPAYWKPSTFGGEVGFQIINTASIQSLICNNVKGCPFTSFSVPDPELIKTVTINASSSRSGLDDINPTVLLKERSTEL

[3] = target: T2, Prostaglandin G/H synthase 1 (Ovis aries, UniProt P05979); experiment: Inhibition of ovine COX1 assessed as inhibition of PGF2alpha production from PGH2 by enzyme immuno assay
T2 sequence (P05979 whole entry): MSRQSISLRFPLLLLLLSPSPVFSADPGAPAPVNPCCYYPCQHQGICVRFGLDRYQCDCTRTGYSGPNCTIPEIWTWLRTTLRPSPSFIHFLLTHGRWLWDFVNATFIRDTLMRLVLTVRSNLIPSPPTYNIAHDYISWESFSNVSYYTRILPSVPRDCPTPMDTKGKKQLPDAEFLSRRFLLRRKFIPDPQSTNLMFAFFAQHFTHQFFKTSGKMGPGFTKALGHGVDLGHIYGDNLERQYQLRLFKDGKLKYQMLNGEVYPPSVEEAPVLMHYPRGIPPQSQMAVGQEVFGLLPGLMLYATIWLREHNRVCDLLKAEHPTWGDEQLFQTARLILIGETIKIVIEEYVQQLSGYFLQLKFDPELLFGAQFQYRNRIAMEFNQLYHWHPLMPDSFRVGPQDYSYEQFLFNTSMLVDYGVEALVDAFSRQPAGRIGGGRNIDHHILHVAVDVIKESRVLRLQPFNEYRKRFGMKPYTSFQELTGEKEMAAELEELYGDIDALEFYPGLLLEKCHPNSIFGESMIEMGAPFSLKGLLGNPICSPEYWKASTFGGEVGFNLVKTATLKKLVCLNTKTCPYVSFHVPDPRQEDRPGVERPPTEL
Procedure, shortened: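 Ovine COX-1 in Tris-HCl buffer, pH 8.0, with heme, preincubated 10 min at 37 °C. Arachidonic acid started the reaction, which was stopped after 2 min with 1 M HCl. PGH₂ was reduced to PGF2α with stannous chloride, and PGF2α was quantified by competitive EIA with an AChE tracer and Ellman's reagent. IC50 came from concentration–inhibition curves, duplicate determinations.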

Compound	Ratio IC50 [1]	IC50 [2]	IC50 [3]
CS(=O)(=O)c1ccc(NN2C(=O)CSC2c2ccc(C(F)(F)F)cc2)cc1 (stereo not given)	1.61	37.8 µM	61.1 µM
CS(=O)(=O)c1ccc(NN2C(=O)CSC2c2ccccc2)cc1 (stereo not given)	3.16	20 µM	63.2 µM
NS(=O)(=O)c1ccc(NN2C(=O)CSC2c2ccc(F)cc2)cc1 (stereo not given)	0.67	63 µM	42.1 µM
Cc1ccc(C2SCC(=O)N2Nc2ccc(S(N)(=O)=O)cc2)cc1 (stereo not given)	3.49	24.5 µM	85.5 µM
CS(=O)(=O)c1ccc(NN2C(=O)CSC2c2ccc(Cl)cc2)cc1 (stereo not given)	0.68	122 µM	83 µM
NS(=O)(=O)c1ccc(NN2C(=O)CSC2c2ccccc2)cc1 (stereo not given)	1.23	78.2 µM	96.4 µM
CS(=O)(=O)c1ccc(NN2C(=O)CSC2c2ccc(F)cc2)cc1 (stereo not given)	1.38	45.4 µM	62.7 µM
NS(=O)(=O)c1ccc(NN2C(=O)CSC2c2ccc(C(F)(F)F)cc2)cc1 (stereo not given)	1.05	51.8 µM	54.5 µM
NS(=O)(=O)c1ccc(NN2C(=O)CSC2c2ccc(Cl)cc2)cc1 (stereo not given)	0.85	45.5 µM	38.9 µM
Cc1ccc(C2SCC(=O)N2Nc2ccc(S(C)(=O)=O)cc2)cc1 (stereo not given)	7.27	14.4 µM	105 µM
